A word on the MIC: it is the lowest concentration found to suppress growth. As usually defined, the Ki is a dissociation constant, usually derived from enzyme kinetics or from competition with a known ligand. Read a high Ki as weaker binding.

The source of these data is ChEMBL document CHEMBL5104117, “Armeniaspirol analogues with more potent Gram-positive antibiotic activity show enhanced inhibition of the ATP-dependent proteases ClpXP and ClpYQ” (RSC Med Chem, 2022).

Converted amounts (≈) assume the structure as drawn. The source made the active and inactive calls. The rule behind the calls is not given here. Some results are limits rather than exact numbers.

Data set [1] deals with Staphylococcus aureus. Description: Bacteriostatic activity against methicillin-resistant Staphylococcus aureus IA116-USA100 assessed as inhibition of bacterial growth by microtiter broth dilution method. The data set is classed as functional, organism-based. On the technique in general: Broth dilution looks for growth in wells or tubes with falling amounts of substance.
Data set [2] concerns Staphylococcus aureus. Description: Inhibition of ClpX/ClpP activity in methicillin-resistant Staphylococcus aureus USA300 assessed as increase in urease activation incubated of overnight by phenol red dye based microplate reader analysis. An outline of the steps:
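Cell-based ClpXP readout in MRSA USA300 grown in Christensen's urea medium with phenol red indicator. ClpXP inhibition raises urease activity, which hydrolyses urea and releases ammonia, and the rising pH turns the medium from yellow to red. Minimum effective concentration (MEC) was taken as the lowest level that raised urease activity above background.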

Data set [3] relates to Pseudomonas aeruginosa. Description: Antibiotic activity against Pseudomonas aeruginosa PA01 assessed as inhibition of bacterial growth incubated for 16 hrs by microtiter broth dilution method. The data set is classed as functional.
The test system of data set [4] is Enterococcus faecalis. Description: Bacteriostatic activity against vancomycin resistant Enterococcus faecalis NJ3 assessed as inhibition of bacterial growth by microtiter broth dilution method. The data set is classed as functional, organism-based.
Data set [5] has as its system Enterococcus faecalis. Description: Antibiotic activity against vancomycin resistant Enterococcus faecalis NJ3 assessed as inhibition of bacterial growth incubated for 16 hrs by microtiter broth dilution method. The data set is classed as functional. An outline of the steps: (§1)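 Microtiter broth dilution assay in liquid medium, run alongside MBC determination, against a Gram-positive panel; the MIC was read as growth inhibition.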

The nature of data set [6]: Inhibition of C-terminal His tagged Bacillus subtilis ClpY/ClpQ expressed in Escherichia coli BL21 (DE3) using Cbz-Gly-Gly-Leu-AMC as peptide substrate by Cheng-prusoff equation analysis. In a few lines: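 Recombinant purified B. subtilis ClpYQ was used for inhibition kinetics. Peptide hydrolysis of the fluorogenic substrate Cbz-GGL-AMC at 100 μM was followed over a range of compound concentrations to give a dose-response curve.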

The subject of data set [7] is Staphylococcus aureus. Description: Antibiotic activity against methicillin-resistant Staphylococcus aureus USA300 assessed as inhibition of bacterial growth incubated for 16 hrs in presence of BSA by microtiter broth dilution method. The data set is classed as functional. In a few lines:
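MIC by microtiter broth dilution against MRSA USA300, with bovine serum albumin added to the medium to assess the effect of protein binding.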

Data set [8] can be described thus: Toxicity in sheep RBC assessed as induction of hemolysis at 200 uM and measured after 1 hr relative to control. The data set is classed as cell-based, Ovis aries, Erythrocyte. The following applies: sheep red blood cells, read-out: Activity. In a few lines: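 Hemolytic activity was measured as percent lysis of sheep erythrocytes, with compound tested up to 200 μM.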

The test system of data set [9] is Staphylococcus aureus. Description: Bacteriostatic activity against methicillin-resistant Staphylococcus aureus LAC-Fitz-USA300 assessed as inhibition of bacterial growth by microtiter broth dilution method. The data set is classed as functional, organism-based.
Data set [10] concerns Pseudomonas aeruginosa. Description: Bacteriostatic activity against Pseudomonas aeruginosa PA01 assessed as inhibition of bacterial growth by microtiter broth dilution method. The data set is classed as functional, organism-based.
Data set [11] has as its system Staphylococcus aureus. Description: Antibiotic activity against methicillin-resistant Staphylococcus aureus IA116-USA100 assessed as inhibition of bacterial growth incubated for 16 hrs by microtiter broth dilution method. The data set is classed as functional. An outline of the steps:
as §1

Data set [12] can be described thus: Cytotoxicity against human A549 cells assessed as number of viable cells at 100 uM incubated for 24 hrs by calcein-AM and ethidium homodimer-1 staining based flow cytometry. The note with it: read-out: Activity. The data set is classed as toxicity, cell-based. An outline of the steps: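 A549 human lung epithelial carcinoma cells were incubated with compound at up to 100 μM and stained with calcein-AM and ethidium homodimer-1. Viable and dead fractions were determined by confocal microscopy and flow cytometry, against a vehicle control.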

Data set [13] has as its system Staphylococcus aureus. Description: Bacteriostatic activity against methicillin-resistant Staphylococcus aureus MW2-USA400 assessed as inhibition of bacterial growth by microtiter broth dilution method. The data set is classed as functional, organism-based.
The test system of data set [14] is Staphylococcus aureus. Description: Antibiotic activity against methicillin-resistant Staphylococcus aureus MW2-USA400 assessed as inhibition of bacterial growth incubated for 16 hrs by microtiter broth dilution method. The data set is classed as functional. An outline of the steps: as §1
The subject of data set [15] is Staphylococcus aureus. Description: Antibiotic activity against methicillin-resistant Staphylococcus aureus LAC-Fitz-USA300 assessed as inhibition of bacterial growth incubated for 16 hrs by microtiter broth dilution method. The data set is classed as functional. An outline of the steps: as §1
Data set [16] concerns Staphylococcus aureus. Description: Antibiotic activity against methicillin-resistant Staphylococcus aureus MN8-USA200 assessed as inhibition of bacterial growth incubated for 16 hrs by microtiter broth dilution method. The data set is classed as functional. An outline of the steps:
as §1

For data set [17], the system named is Staphylococcus aureus. Description: Bacteriostatic activity against methicillin-resistant Staphylococcus aureus MN8-USA200 assessed as inhibition of bacterial growth by microtiter broth dilution method. The data set is classed as functional, organism-based.
The test system of a further data set is Escherichia coli. Description: Antibiotic activity against Escherichia coli with delta.tolC mutation assessed as inhibition of bacterial growth by microtiter broth dilution method. The data set is classed as functional, organism-based.

Turning to `CCCCCCc1c(O)c(Cl)cc2c1OC1(C2=O)C(Cl)=C(Cl)C(=O)N1CCCCCC` (stereo unspecified), the result with Staphylococcus aureus [1], with Enterococcus faecalis [4], in the data set with Staphylococcus aureus [9], in the data set on Pseudomonas aeruginosa [10], with Staphylococcus aureus [13] and in the data set with Staphylococcus aureus [17] was Active. In the data set on Staphylococcus aureus [2], the MEC was 0.067 µg/mL. Also, the minimal inhibitory concentration (MIC) in the data set on Pseudomonas aeruginosa [3] is greater than 32 µg/mL; with Enterococcus faecalis [5], 2 µg/mL (≈ 4.09 µM); in the data set on Staphylococcus aureus [7], 32 µg/mL; with Staphylococcus aureus [11] it was 1 µg/mL (≈ 2.05 µM); in the data set on Staphylococcus aureus [14], 1 µg/mL (≈ 2.05 µM); with Staphylococcus aureus [15], 1 µg/mL (≈ 2.05 µM). The MIC in the data set with Staphylococcus aureus [16] stood at 1 µg/mL (≈ 2.05 µM). This compound showed a Ki in [6] of 1.3 µM. Moreover, in [8], the hemolysis at 1 h, 200 µM is less than 5%. Besides, in [12], the viability at 24 h, 100 µM was greater than 95%.

Regarding `CCCCCCc1c(O)c(Cl)cc2c1OC1(C2=O)C(Cl)=C(Cl)C(=O)N1C` (stereo unspecified), the result with Staphylococcus aureus [1], in the data set on Enterococcus faecalis [4], with Escherichia coli, in the data set on Staphylococcus aureus [9], in the data set with Pseudomonas aeruginosa [10] and in the data set on Staphylococcus aureus [13] was Active. Also, the outcome with Staphylococcus aureus [17] was Active. Moreover, in the data set on Staphylococcus aureus [2], the MEC was 1 µg/mL. The minimal inhibitory concentration (MIC) in the data set on Pseudomonas aeruginosa [3] was greater than 32 µg/mL; with Enterococcus faecalis [5] it was 8 µg/mL (≈ 19.1 µM); with Staphylococcus aureus [7], greater than 32 µg/mL; with Staphylococcus aureus [11] it was 4 µg/mL (≈ 9.55 µM); in the data set with Staphylococcus aureus [14], 4 µg/mL (≈ 9.55 µM); in the data set on Staphylococcus aureus [15] it was 4 µg/mL (≈ 9.55 µM). The MIC with Staphylococcus aureus [16] is 4 µg/mL (≈ 9.55 µM). In data set [6], this compound yielded a Ki of 3.2 µM. Further, the hemolysis at 1 h, 200 µM in [8] was less than 15%. For the same compound, in data set [12], the viability at 24 h, 100 µM is greater than 95%.

For `CCCCCCc1c(O)c(Cl)cc2c1OC1(C2=O)C(Cl)=C(Cl)C(=O)N1CCc1ccccc1` (stereo unspecified), the outcome with Staphylococcus aureus [1], with Enterococcus faecalis [4], with Staphylococcus aureus [9], in the data set on Pseudomonas aeruginosa [10], in the data set with Staphylococcus aureus [13] and in the data set on Staphylococcus aureus [17] was Active. The MEC in the data set on Staphylococcus aureus [2] was 0.25 µg/mL. Further, the minimum inhibitory concentration (MIC) was greater than 32 µg/mL in the data set with Pseudomonas aeruginosa [3]; 1 µg/mL (≈ 1.97 µM) in the data set on Enterococcus faecalis [5]; 1 µg/mL (≈ 1.97 µM) in the data set on Staphylococcus aureus [11]; 0.5 µg/mL (≈ 0.983 µM) with Staphylococcus aureus [14]; 0.5 µg/mL (≈ 0.983 µM) with Staphylococcus aureus [15]; 0.5 µg/mL (≈ 0.983 µM) in the data set on Staphylococcus aureus [16]. Besides, the inhibitory constant (Ki) in data set [6] worked out at 0.41 µM. Besides, in data set [8], the hemolysis at 1 h, 200 µM is less than 5%. The viability at 24 h, 100 µM in [12] is greater than 95%.
